These results are taken from ChEMBL document CHEMBL3734737, “Synthesis and Evaluation of a Radioiodinated Tracer with Specificity for Poly(ADP-ribose) Polymerase-1 (PARP-1) in Vivo” (J Med Chem, 2015).

Series [1] deals with Poly [ADP-ribose] polymerase 1 (Homo sapiens, UniProt P09874). The experiment in a line: Inhibition of PARP1 (unknown origin) incubated for 10 mins using biotinylated NAD+ and activated DNA by colorimetric assay.
Series [2] can be described thus: Octanol-water partition coefficient, log P of the compound at 0.5 to 1.5 mg/ml by HPLC method. The series is classed as physicochemical. In short, it runs like this: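 Samples of 0.5–1.5 mg/mL in MeCN/PBS were run in triplicate on reverse-phase C18 HPLC. The gradient was PBS/MeCN at 1.0 mL/min, with PBS at pH 4.0, 7.4 and 10.0. Retention times were calibrated against seven standards of known chromatographic hydrophobicity index (CHI) to give non-ionized CHI, from which log P was derived.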

In another series the target is albumin (Homo sapiens, UniProt P02768). Put plainly: Protein binding to human serum albumin at 0.5 to 1.5 mg/ml by HPLC method. The series is classed as ADME. The settings on record: read-out: PPB (converted).
For the next series, the system named is Brain. Put plainly: Drug level in brain of human U87MG-Luc2 cells xenografted CD1 mouse at 0.8 to 1.1 MBq, iv after 30 mins by gamma counting method. In kind it is ADME, organism-based. Conditions: in vivo, 0.5 h; call rule not given here. The method, boiled down: (§1)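 Female 7–11 week CD1 nude mice carrying subcutaneous U87MG-Luc2 flank xenografts (5×10^6 cells; used 21–30 days post-implant) got a tail-vein bolus of 0.8–1.1 MBq [123I]-tracer in 10% EtOH/0.9% saline. They were killed by CO2 at 30 min (n=3). Tissues were fixed in formaldehyde, weighed and gamma counted. Background was subtracted and %ID/g was derived from a dose-stock control.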
Background: Xenograft models place foreign cells or tissue in a host animal.

The nature of series [3]: Drug level in small bowel matter of human U87MG-Luc2 cells xenografted CD1 mouse at 0.8 to 1.1 MBq, iv after 30 mins by gamma counting method. The series is classed as ADME, organism-based. The settings on record: in vivo, 0.5 h. The method, boiled down:
as §1

The nature of series [4]: Drug level in solid feces of human U87MG-Luc2 cells xenografted CD1 mouse at 0.8 to 1.1 MBq, iv after 30 mins by gamma counting method. Conditions: in vivo, 0.5 h, TDE = time-dependent effect. In kind it is ADME, organism-based. The method, boiled down: as §1
For a further series, the system named is Liver. Put plainly: Drug level in liver of human U87MG-Luc2 cells xenografted CD1 mouse at 0.8 to 1.1 MBq, iv after 30 mins by gamma counting method. In kind it is ADME, organism-based. The settings on record: in vivo, 0.5 h. In short, it runs like this: as §1
The nature of series [5]: Metabolic stability in black-6 mouse plasma assessed as residual compound level at 250 uM incubated for 20 hrs by LC-MS method. In kind it is ADME, cell-free. The settings on record: read-out: Stability. The method, boiled down:
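Plasma was taken from EDTA-treated female black-6 mouse blood. Compound (10 μL of 250 μM stock into 50 μL plasma; DMSO <1%) was held at room temperature for 0 or 20 h. It was MeOH-precipitated and measured by LC-MS (SIM) against an internal standard, as % parent relative to a no-plasma control. Three experiments, ± SD.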

A short description of series [6]: Intrinisc clerarance in human liver microsomes assessed as residual compound level at 60 uM preincubated for 10 mins followed by NADPH addition in KH2PO4 at pH 7.4 by LC-MS method. In kind it is ADME. The settings on record: read-out: CLH.

albumin, sequence (P02768 whole entry): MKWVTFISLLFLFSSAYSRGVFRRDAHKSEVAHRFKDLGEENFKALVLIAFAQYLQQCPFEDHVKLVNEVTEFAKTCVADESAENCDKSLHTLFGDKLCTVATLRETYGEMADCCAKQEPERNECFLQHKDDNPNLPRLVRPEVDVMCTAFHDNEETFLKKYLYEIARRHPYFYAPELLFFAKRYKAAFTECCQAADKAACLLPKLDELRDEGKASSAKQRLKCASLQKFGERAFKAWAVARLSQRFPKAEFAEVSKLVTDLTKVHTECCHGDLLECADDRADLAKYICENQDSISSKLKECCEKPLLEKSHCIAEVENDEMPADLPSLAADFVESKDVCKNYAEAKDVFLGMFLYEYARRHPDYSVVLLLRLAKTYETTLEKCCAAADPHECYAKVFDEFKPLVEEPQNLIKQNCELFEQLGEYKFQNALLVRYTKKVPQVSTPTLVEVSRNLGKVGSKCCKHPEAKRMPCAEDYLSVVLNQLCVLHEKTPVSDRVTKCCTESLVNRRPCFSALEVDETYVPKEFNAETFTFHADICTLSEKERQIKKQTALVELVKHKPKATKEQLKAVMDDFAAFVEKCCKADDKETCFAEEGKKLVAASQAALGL
Poly [ADP-ribose] polymerase 1, sequence (P09874 whole entry): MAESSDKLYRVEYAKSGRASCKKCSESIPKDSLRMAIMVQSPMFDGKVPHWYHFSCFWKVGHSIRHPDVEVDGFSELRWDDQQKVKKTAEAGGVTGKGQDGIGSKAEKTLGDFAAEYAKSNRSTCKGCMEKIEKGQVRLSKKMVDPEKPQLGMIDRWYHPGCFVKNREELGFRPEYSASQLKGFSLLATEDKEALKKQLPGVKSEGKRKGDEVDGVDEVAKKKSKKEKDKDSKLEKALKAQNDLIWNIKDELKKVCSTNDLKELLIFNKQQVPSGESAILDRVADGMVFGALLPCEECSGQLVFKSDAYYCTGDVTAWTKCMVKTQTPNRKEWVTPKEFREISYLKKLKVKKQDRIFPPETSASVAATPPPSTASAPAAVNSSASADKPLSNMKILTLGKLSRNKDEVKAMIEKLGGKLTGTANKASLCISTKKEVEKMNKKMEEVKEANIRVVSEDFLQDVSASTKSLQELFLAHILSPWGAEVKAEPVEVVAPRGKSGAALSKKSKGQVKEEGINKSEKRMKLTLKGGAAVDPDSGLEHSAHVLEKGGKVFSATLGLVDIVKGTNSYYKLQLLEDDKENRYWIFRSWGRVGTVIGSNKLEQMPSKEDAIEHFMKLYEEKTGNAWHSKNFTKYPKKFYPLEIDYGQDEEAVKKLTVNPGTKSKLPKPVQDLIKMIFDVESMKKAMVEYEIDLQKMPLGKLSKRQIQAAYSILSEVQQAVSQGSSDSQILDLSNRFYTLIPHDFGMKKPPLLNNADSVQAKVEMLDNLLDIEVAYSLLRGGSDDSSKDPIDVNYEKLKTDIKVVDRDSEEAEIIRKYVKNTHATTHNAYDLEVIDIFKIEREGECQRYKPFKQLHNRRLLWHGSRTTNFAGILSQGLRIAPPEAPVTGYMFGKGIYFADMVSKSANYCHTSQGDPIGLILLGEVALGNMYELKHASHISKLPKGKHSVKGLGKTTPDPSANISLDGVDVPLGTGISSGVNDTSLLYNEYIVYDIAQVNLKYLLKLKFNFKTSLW

Broadly, the IC50 is the point on the concentration scale where inhibition reaches its midpoint. Usually logP stands for a log measure of how a compound divides between an organic and an aqueous phase. Compound `COc1ccc(C(=O)N2CCN(C(=O)c3cc(Cc4n[nH]c(=O)c5ccccc45)ccc3F)CC2)cc1I` displayed an IC50 in [1] of 17.6 nM. This compound showed a lipophilicity (logP) in series [2] of 2.95. Further, at albumin, the fraction unbound was 0.035.
The matching figures for `O=C(COc1ccc(I)cc1)N1CCN(C(=O)c2cc(Cc3n[nH]c(=O)c4ccccc34)ccc2F)CC1`: 3 nM, 3.25 and 0.019.
Turning to `O=C(c1ccc([123I])cc1)N1CCN(C(=O)c2cc(Cc3n[nH]c(=O)c4ccccc34)ccc2F)CC1`, the Drug uptake entry in the series on Brain is “Not Active”; in series [3], “Active”; in series [4], “tde”; in the series with Liver, “Active”.
Consider `O=C(Cc1cccc(I)c1)N1CCN(C(=O)c2cc(Cc3n[nH]c(=O)c4ccccc34)ccc2F)CC1`, for which the IC50 in series [1] was 5.8 nM. The same compound showed a logP in [2] of 3.13. At albumin, the fraction unbound is 0.025.
For `Cc1ccc(C(=O)N2CCN(C(=O)c3cc(Cc4n[nH]c(=O)c5ccccc45)ccc3F)CC2)cc1I` the same measures were 16.9 nM, 3.23 and 0.024.
As for `O=C(c1ccc(I)cc1)N1CCN(C(=O)c2cc(Cc3n[nH]c(=O)c4ccccc34)ccc2F)CC1`, the remaining at 20 h, 250 µM in [5] came to 98%. In series [2], this compound had a logP of 3. The fraction unbound at albumin is 0.038. In [6], the microsomal CLint at 60 µM worked out at 85 µL/min/mg.
`O=C(c1cccc(I)c1)N1CCN(C(=O)c2cc(Cc3n[nH]c(=O)c4ccccc34)ccc2F)CC1`: the logP in series [2] was determined as 2.97. Further, the fraction unbound on albumin is 0.039.
`O=C(c1cc(Cc2n[nH]c(=O)c3ccccc23)ccc1F)N1CCN(S(=O)(=O)c2ccc(I)cc2)CC1`: the half-inhibitory concentration (IC50) in series [1] came out at 22.6 nM. Further, the logP in [2] is more than 3.25. Besides, the fraction unbound at albumin is 0.016.
As to `O=C1CN=C(c2ccccn2)c2cc(Br)ccc2N1` [BROMAZEPAM], the fraction unbound at albumin is 0.4.
On the same count and under the same terms, the result for `CCCC1O[C@@H]2C[C@H]3[C@@H]4CCC5=CC(=O)C=C[C@]5(C)[C@H]4[C@@H](O)C[C@]3(C)[C@]2(C(=O)CO)O1` (some centres not stated) [BUDESONIDE] reads 0.12; that for `NC(=O)N1c2ccccc2C=Cc2ccccc21` [CARBAMAZEPINE], 0.25; that for `COC(=O)C1=C(C)NC(C)=C(C(=O)OCCN(C)Cc2ccccc2)C1c1cccc([N+](=O)[O-])c1` (configuration not stated) [NICARDIPINE], 0.05.
Turning to `CNC(=C[N+](=O)[O-])NCCSCc1csc(CN(C)C)n1` [NIZATIDINE], the fraction unbound at albumin was 0.65.
In series [2], `O=C(c1cc(Cc2n[nH]c(=O)c3ccccc23)ccc1F)N1CCN(C(=O)C2CC2)CC1` [OLAPARIB] displayed a lipophilicity (logP) of 1.95. Besides, the microsomal CLint at 60 µM in series [6] was 29 µL/min/mg.
